Measurements published in ChEMBL document CHEMBL1150609, “New furanoid diterpenes from Caesalpinia pulcherrima” (2002).

How the values were obtained:
Type in all cases: functional
[1] = system: Staphylococcus aureus; experiment: Antimicrobial activity against Staphylococcus aureus UPCC 1143 assessed as clearing zone at 30 ug after 24 hrs; conditions: read-out: IZ
Method in brief: (§1)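 Agar-well diffusion. 24 h cultures were suspended in 0.1% peptone water at about 6 × 10^8 cells/mL, and 0.1 mL was seeded into a nutrient agar overlay. Three 10 mm wells were cut per plate, each loaded with sample in 95% EtOH (70 µg test sample; 30 µg standard). Plates were incubated at 30 ± 1 °C for 24 h, and the clear inhibition zone was measured in mm.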

[2] = system: Escherichia coli; experiment: Antimicrobial activity against Escherichia coli UPCC 1195 assessed as clearing zone at 30 ug after 24 hrs; conditions: read-out: IZ; method in brief: as §1
[3] = system: Trichophyton mentagrophytes; experiment: Antimicrobial activity against Trichophyton mentagrophytes UPCC 4193 assessed as clearing zone at 30 ug after 72 hrs; conditions: read-out: IZ
Method in brief: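 T. mentagrophytes was grown as a 5-day culture and suspended in 0.1% peptone water at about 6 × 10^8 cells/mL. A 0.1 mL aliquot was seeded into a potato dextrose agar overlay with three 10 mm wells, each dosed in 95% EtOH (70 µg test sample; 30 µg standard). Plates were incubated at 30 ± 1 °C for 72 h, and the clear inhibition zone was read in mm.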

[4] = system: Bacillus subtilis; experiment: Antimicrobial activity against Bacillus subtilis UPCC 1149 assessed as antimicrobial index at 30 ug after 24 hrs
[5] = system: Trichophyton mentagrophytes; experiment: Antimicrobial activity against Trichophyton mentagrophytes UPCC 4193 assessed as antimicrobial index at 30 ug after 72 hrs
[6] = system: Staphylococcus aureus; experiment: Antimicrobial activity against Staphylococcus aureus UPCC 1143 assessed as antimicrobial index at 30 ug after 24 hrs
[7] = system: Escherichia coli; experiment: Antimicrobial activity against Escherichia coli UPCC 1195 assessed as antimicrobial index at 30 ug after 24 hrs
[8] = system: Candida albicans; experiment: Antimicrobial activity against Candida albicans UPCC 2168 assessed as clearing zone at 30 ug after 48 hrs; conditions: read-out: IZ
Method in brief: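 C. albicans was grown as a 24 h culture, suspended at about 6 × 10^8 cells/mL in 0.1% peptone water, and 0.1 mL was seeded into a glucose yeast peptone agar overlay. Three 10 mm wells per plate received sample in 95% EtOH (70 µg test sample; 30 µg standard). Plates were incubated at 30 ± 1 °C for 48 h, and the clear growth-inhibition zone was measured in mm.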

[9] = system: Pseudomonas aeruginosa; experiment: Antimicrobial activity against Pseudomonas aeruginosa UPCC 1244 assessed as antimicrobial index at 30 ug after 24 hrs
[10] = system: Aspergillus niger; experiment: Antimicrobial activity against Aspergillus niger UPCC 3701 assessed as antimicrobial index at 30 ug after 48 hrs
[11] = system: Candida albicans; experiment: Antimicrobial activity against Candida albicans UPCC 2168 assessed as antimicrobial index at 30 ug after 48 hrs
[12] = system: Pseudomonas aeruginosa; experiment: Antimicrobial activity against Pseudomonas aeruginosa UPCC 1244 assessed as clearing zone at 30 ug after 24 hrs; conditions: read-out: IZ; method in brief: as §1
[13] = system: Bacillus subtilis; experiment: Antimicrobial activity against Bacillus subtilis UPCC 1149 assessed as clearing zone at 30 ug after 24 hrs; conditions: read-out: IZ; method in brief: as §1
[14] = system: Aspergillus niger; experiment: Antimicrobial activity against Aspergillus niger UPCC 3701 assessed as clearing zone at 30 ug after 48 hrs; conditions: read-out: IZ

Question: How did the zone of inhibition at 30 µg/disc [1] turn out when `COc1cccc(OC)c1C(=O)OCc1ccccc1` was run?
Answer: 12 mm

Question: And the zone of inhibition at 30 µg/disc [2]?
Answer: 12 mm

Question: And the zone of inhibition at 30 µg/disc [3]?
Answer: 14 mm

Question: What about the Activity [4] of the same molecule?
Answer: 0.3

Question: What about the Activity [5] of the same molecule?
Answer: 0.4

Question: And the Activity [6]?
Answer: 0.2

Question: And the Activity [7]?
Answer: 0.2

Question: And the zone of inhibition at 30 µg/disc [8]?
Answer: 14 mm

Question: And the Activity [9]?
Answer: 0.3

Question: And the Activity [10]?
Answer: 0

Question: What about the Activity [11] of the same molecule?
Answer: 0.4

Question: And the zone of inhibition at 30 µg/disc [12]?
Answer: 13 mm

Question: And the zone of inhibition at 30 µg/disc [13]?
Answer: 13 mm

Question: How did the zone of inhibition at 30 µg/disc [1] turn out when `O=C(N[C@H](CO)[C@H](O)c1ccc([N+](=O)[O-])cc1)C(Cl)Cl` [CHLORAMPHENICOL] was run?
Answer: 28 mm

Question: What about the zone of inhibition at 30 µg/disc [2] of the same molecule?
Answer: 24 mm

Question: What about the Activity [4] of the same molecule?
Answer: 2.5

Question: What about the Activity [6] of the same molecule?
Answer: 1.8

Question: And the Activity [7]?
Answer: 1.4

Question: And the Activity [9]?
Answer: 0.2

Question: And the zone of inhibition at 30 µg/disc [12]?
Answer: 12 mm

Question: And the zone of inhibition at 30 µg/disc [13]?
Answer: 35 mm

Question: Which zone of inhibition at 30 µg/disc [3] does the source give for `Clc1ccccc1C(c1ccccc1)(c1ccccc1)n1ccnc1` [CLOTRIMAZOLE] here?
Answer: 21 mm

Question: And the Activity [5]?
Answer: 1.1

Question: And the zone of inhibition at 30 µg/disc [8]?
Answer: 20 mm

Question: And the Activity [11]?
Answer: 1

Question: What does the source list for `C[C@@H]1C[C@@H]([C@H](O)CC2CC(=O)NC(=O)C2)C(=O)[C@@H](C)C1` [CYCLOHEXIMIDE]?
Answer: Activity [10]: 0.3; zone of inhibition at 30 µg/disc [14]: 13 mm

Question: Which results are given for `C=C1c2ccoc2C[C@H]2[C@H]1C[C@@H](OC(=O)c1ccccc1)[C@@]1(O)C(C)(C)CCC[C@]21C` [ISOVOUACAPENOL A]?
Answer: zone of inhibition at 30 µg/disc [1]: 16 mm; zone of inhibition at 30 µg/disc [2]: 12 mm; zone of inhibition at 30 µg/disc [3]: 12 mm; Activity [4]: 0.5; Activity [5]: 0.2; Activity [6]: 0.6; Activity [7]: 0.2; zone of inhibition at 30 µg/disc [8]: 14 mm; Activity [9]: 0.2; Activity [10]: 0; Activity [11]: 0.4; zone of inhibition at 30 µg/disc [12]: 12 mm; zone of inhibition at 30 µg/disc [13]: 15 mm

Question: With `CC1(C)CCC[C@]2(C)[C@H]3Cc4occc4[C@@](C)(O)[C@@H]3C[C@@H](OC(=O)c3ccccc3)[C@@]12O` [ISOVOUACAPENOL B] as the molecule, how does the zone of inhibition at 30 µg/disc [1] read?
Answer: 14 mm

Question: And the zone of inhibition at 30 µg/disc [2]?
Answer: 12 mm

Question: And the zone of inhibition at 30 µg/disc [3]?
Answer: 13 mm

Question: What about the Activity [4] of the same molecule?
Answer: 0.4

Question: What about the Activity [5] of the same molecule?
Answer: 0.3

Question: What about the Activity [6] of the same molecule?
Answer: 0.4

Question: What about the Activity [7] of the same molecule?
Answer: 0.2

Question: What about the zone of inhibition at 30 µg/disc [8] of the same molecule?
Answer: 14 mm

Question: And the Activity [9]?
Answer: 0.4

Question: And the Activity [10]?
Answer: 0.2

Question: What about the Activity [11] of the same molecule?
Answer: 0.4

Question: And the zone of inhibition at 30 µg/disc [14]?
Answer: 12 mm

Question: And the zone of inhibition at 30 µg/disc [12]?
Answer: 14 mm

Question: What about the zone of inhibition at 30 µg/disc [13] of the same molecule?
Answer: 14 mm

Question: With `C[C@H]1c2ccoc2C[C@H]2[C@H]1[C@@H](O)[C@@H](OC(=O)c1ccccc1)[C@@]1(O)C(C)(C)CCC[C@]21C` [ISOVOUACAPENOL C] as the molecule, how does the zone of inhibition at 30 µg/disc [1] read?
Answer: 16 mm

Question: What about the zone of inhibition at 30 µg/disc [2] of the same molecule?
Answer: 12 mm

Question: And the zone of inhibition at 30 µg/disc [3]?
Answer: 13 mm

Question: What about the Activity [4] of the same molecule?
Answer: 0.5

Question: And the Activity [5]?
Answer: 0.3

Question: What about the Activity [6] of the same molecule?
Answer: 0.6

Question: What about the Activity [7] of the same molecule?
Answer: 0.2

Question: And the zone of inhibition at 30 µg/disc [8]?
Answer: 13 mm

Question: What about the Activity [9] of the same molecule?
Answer: 0.2

Question: What about the Activity [10] of the same molecule?
Answer: 0

Question: And the Activity [11]?
Answer: 0.3

Question: And the zone of inhibition at 30 µg/disc [12]?
Answer: 12 mm

Question: And the zone of inhibition at 30 µg/disc [13]?
Answer: 15 mm

Question: `Cc1c2c(cc3occc13)[C@@]1(C)CCCC(C)(C)[C@]1(O)[C@H](OC(=O)c1ccccc1)C2` [ISOVOUACAPENOL D] was tested. Which zone of inhibition at 30 µg/disc [1] did it give?
Answer: 12 mm

Question: And the zone of inhibition at 30 µg/disc [2]?
Answer: 12 mm

Question: What about the zone of inhibition at 30 µg/disc [3] of the same molecule?
Answer: 12 mm

Question: And the Activity [4]?
Answer: 0.2

Question: What about the Activity [5] of the same molecule?
Answer: 0.2

Question: What about the Activity [6] of the same molecule?
Answer: 0.2

Question: What about the Activity [7] of the same molecule?
Answer: 0.2

Question: What about the zone of inhibition at 30 µg/disc [8] of the same molecule?
Answer: 12 mm

Question: What about the Activity [9] of the same molecule?
Answer: 0.2

Question: What about the Activity [10] of the same molecule?
Answer: 0

Question: What about the Activity [11] of the same molecule?
Answer: 0.2

Question: And the zone of inhibition at 30 µg/disc [12]?
Answer: 12 mm

Question: What about the zone of inhibition at 30 µg/disc [13] of the same molecule?
Answer: 12 mm
